ChEMBL document CHEMBL1151243, “New cytotoxic oleanane-type triterpenoids from the cones of Liquidamber styraciflua” (2004)

Tests used:
Assay type in all cases: functional
MKN-7 = experiment: Cytotoxicity against human MKN7 cells after 48 hrs by SRB assay; conditions: MKN-7, 48 h
Method in brief: (§1)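 Cells plated at suitable density in RPMI 1640 with 5% fetal bovine serum and left overnight to attach, then exposed to compound for 48 h. Growth measured by sulforhodamine B staining. GI50 (50% growth inhibition) computed from percent-growth values.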

[1] = Cytotoxicity against human HBC4 cells after 48 hrs by SRB assay; conditions: HBC4, 48 h; method in brief: as §1
[2] = Cytotoxicity against human BSY1 cells after 48 hrs by SRB assay; conditions: BSY-1, 48 h; method in brief: as §1
MCF7 = experiment: Cytotoxicity against human MCF7 cells after 48 hrs by SRB assay; conditions: MCF7, 48 h; method in brief: as §1
MDA-MB-231 = experiment: Cytotoxicity against human MDA-MB-231 cells after 48 hrs by SRB assay; conditions: MDA-MB-231, 48 h; method in brief: as §1
U-251 = experiment: Cytotoxicity against human U251 cells after 48 hrs by SRB assay; conditions: U-251, 48 h; method in brief: as §1
SF-268 = experiment: Cytotoxicity against human SF268 cells after 48 hrs by SRB assay; conditions: SF-268, 48 h; method in brief: as §1
SF-295 = experiment: Cytotoxicity against human SF295 cells after 48 hrs by SRB assay; conditions: SF-295, 48 h; method in brief: as §1
SF-539 = experiment: Cytotoxicity against human SF539 cells after 48 hrs by SRB assay; conditions: SF-539, 48 h; method in brief: as §1
SNB-75 = experiment: Cytotoxicity against human SNB75 cells after 48 hrs by SRB assay; conditions: SNB-75, 48 h; method in brief: as §1
SNB-78 = experiment: Cytotoxicity against human SNB78 cells after 48 hrs by SRB assay; conditions: SNB-78, 48 h; method in brief: as §1
HCC 2998 = experiment: Cytotoxicity against human HCC2998 cells after 48 hrs by SRB assay; conditions: HCC 2998, 48 h; method in brief: as §1
KM12 = experiment: Cytotoxicity against human KM12 cells after 48 hrs by SRB assay; conditions: KM12, 48 h; method in brief: as §1
HT-29 = experiment: Cytotoxicity against human HT-29 cells after 48 hrs by SRB assay; conditions: HT-29, 48 h; method in brief: as §1
HCT-15 = experiment: Cytotoxicity against human HCT15 cells after 48 hrs by SRB assay; conditions: HCT-15, 48 h; method in brief: as §1
HCT-116 = experiment: Cytotoxicity against human HCT116 cells after 48 hrs by SRB assay; conditions: HCT-116, 48 h; method in brief: as §1
NCI-H23 = experiment: Cytotoxicity against human NCI-H23 cells after 48 hrs by SRB assay; conditions: NCI-H23, 48 h; method in brief: as §1
NCI-H226 = experiment: Cytotoxicity against human NCI-H226 cells after 48 hrs by SRB assay; conditions: NCI-H226, 48 h; method in brief: as §1
NCI-H522 = experiment: Cytotoxicity against human NCI-H522 cells after 48 hrs by SRB assay; conditions: NCI-H522, 48 h; method in brief: as §1
NCI-H460 = experiment: Cytotoxicity against human NCI-H460 cells after 48 hrs by SRB assay; conditions: NCI-H460, 48 h; method in brief: as §1
A549 = experiment: Cytotoxicity against human A549 cells after 48 hrs by SRB assay; conditions: A549, 48 h; method in brief: as §1
DMS-273 = experiment: Cytotoxicity against human DMS273 cells after 48 hrs by SRB assay; conditions: DMS-273, 48 h; method in brief: as §1
DMS-114 = experiment: Cytotoxicity against human DMS114 cells after 48 hrs by SRB assay; conditions: DMS-114, 48 h; method in brief: as §1
LOX IMVI = experiment: Cytotoxicity against human LOXIMVI cells after 48 hrs by SRB assay; method in brief: as §1
OVCAR-3 = experiment: Cytotoxicity against human OVCAR-3 cells after 48 hrs by SRB assay; conditions: OVCAR-3, 48 h; method in brief: as §1
OVCAR-4 = experiment: Cytotoxicity against human OVCAR4 cells after 48 hrs by SRB assay; conditions: OVCAR-4, 48 h; method in brief: as §1
OVCAR-5 = experiment: Cytotoxicity against human OVCAR5 cells after 48 hrs by SRB assay; conditions: OVCAR-5, 48 h; method in brief: as §1
OVCAR-8 = experiment: Cytotoxicity against human OVCAR8 cells after 48 hrs by SRB assay; conditions: OVCAR-8, 48 h; method in brief: as §1
SK-OV-3 = experiment: Cytotoxicity against human SKOV3 cells after 48 hrs by SRB assay; conditions: SK-OV-3, 48 h; method in brief: as §1
[3] = Cytotoxicity against human RXF631L cells after 48 hrs by SRB assay; conditions: RXF 631, 48 h; method in brief: as §1
ACHN = experiment: Cytotoxicity against human ACHN cells after 48 hrs by SRB assay; method in brief: as §1
St-4 = experiment: Cytotoxicity against human St-4 cells after 48 hrs by SRB assay; conditions: St-4, 48 h; method in brief: as §1
[4] = Cytotoxicity against human MKN1 cells after 48 hrs by SRB assay; conditions: MKN-1, 48 h; method in brief: as §1
MKN-28 = experiment: Cytotoxicity against human MKN28 cells after 48 hrs by SRB assay; conditions: MKN-28, 48 h; method in brief: as §1
MKN-45 = experiment: Cytotoxicity against human MKN45 cells after 48 hrs by SRB assay; conditions: MKN-45, 48 h; method in brief: as §1
MKN-74 = experiment: Cytotoxicity against human MKN74 cells after 48 hrs by SRB assay; conditions: MKN-74, 48 h; method in brief: as §1
DU-145 = experiment: Cytotoxicity against human DU145 cells after 48 hrs by SRB assay; conditions: DU-145, 48 h; method in brief: as §1
PC-3 = experiment: Cytotoxicity against human PC3 cells after 48 hrs by SRB assay; conditions: PC-3, 48 h; method in brief: as §1
[5] = Cytotoxicity against human HBC5 cells after 48 hrs by SRB assay; conditions: HBC5, 48 h; method in brief: as §1

CC(=O)OC[C@]12CC[C@@H](O)C(C)(C)C1CC[C@]1(C)[C@@H]2CC=C2[C@@H]3CC(C)(C)CC[C@]3(C(=O)O)CC[C@]21C (some centres undefined)
GI50 (MKN-7): 6.61 µM
GI50 [1]: 7.94 µM
GI50 [2]: 10.7 µM
GI50 (MCF7): 8.32 µM
GI50 (MDA-MB-231): 19.5 µM
GI50 (U-251): 6.03 µM
GI50 (SF-268): 15.5 µM
GI50 (SF-295): 8.71 µM
GI50 (SF-539): 6.31 µM
GI50 (SNB-75): 15.8 µM
GI50 (SNB-78): 15.8 µM
GI50 (HCC 2998): 28.2 µM
GI50 (KM12): 5.13 µM
GI50 (HT-29): 3.39 µM
GI50 (HCT-15): 6.46 µM
GI50 (HCT-116): 4.57 µM
GI50 (NCI-H23): 8.51 µM
GI50 (NCI-H226): 18.6 µM
GI50 (NCI-H522): 13.8 µM
GI50 (NCI-H460): 13.8 µM
GI50 (A549): 4.27 µM
GI50 (DMS-273): 6.31 µM
GI50 (DMS-114): 13.5 µM
GI50 (LOX IMVI): 11.2 µM
GI50 (OVCAR-3): 11 µM
GI50 (OVCAR-4): 10 µM
GI50 (OVCAR-5): 18.2 µM
GI50 (OVCAR-8): 11.2 µM
GI50 (SK-OV-3): 20.4 µM
GI50 [3]: 11.7 µM
GI50 (ACHN): 5.37 µM
GI50 (St-4): 9.12 µM
GI50 [4]: 11 µM
GI50 (MKN-28): 5.62 µM
GI50 (MKN-45): 17.8 µM
GI50 (MKN-74): 7.76 µM
GI50 (DU-145): 13.2 µM
GI50 (PC-3): 11.5 µM
GI50 [5]: 11 µM
